# Assay results from publication PMC11298890 (iScience, 2024).
# Like-named read-outs stand apart in the source and are kept apart here.
# Assays:
# HsPRS [1] = biological target: T1, HsPRS (Homo sapiens, UniProt P07814); assay: Aminoacylation activity inhibition assay; format: biochemical
# T1 sequence (P07814 1007-1512 limits assumed): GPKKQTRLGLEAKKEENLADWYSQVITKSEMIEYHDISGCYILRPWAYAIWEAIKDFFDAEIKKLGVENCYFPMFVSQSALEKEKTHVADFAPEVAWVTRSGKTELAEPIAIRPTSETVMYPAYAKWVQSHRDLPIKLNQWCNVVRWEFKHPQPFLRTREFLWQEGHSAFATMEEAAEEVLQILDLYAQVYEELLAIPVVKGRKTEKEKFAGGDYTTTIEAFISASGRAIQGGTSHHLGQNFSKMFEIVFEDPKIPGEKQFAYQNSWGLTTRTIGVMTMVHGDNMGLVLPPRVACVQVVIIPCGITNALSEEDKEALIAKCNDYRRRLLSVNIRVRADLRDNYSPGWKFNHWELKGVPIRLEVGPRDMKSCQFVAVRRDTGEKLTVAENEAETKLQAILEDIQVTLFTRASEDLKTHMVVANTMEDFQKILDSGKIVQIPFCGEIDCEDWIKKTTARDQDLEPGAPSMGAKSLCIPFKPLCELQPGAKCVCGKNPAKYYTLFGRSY
# PfPRS [2] = biological target: T2, PfPRS (Plasmodium falciparum, UniProt Q8I5R7); format: binding; conditions: Enzyme:Compound 1:50
# T2 sequence (Q8I5R7 250-746 limits assumed): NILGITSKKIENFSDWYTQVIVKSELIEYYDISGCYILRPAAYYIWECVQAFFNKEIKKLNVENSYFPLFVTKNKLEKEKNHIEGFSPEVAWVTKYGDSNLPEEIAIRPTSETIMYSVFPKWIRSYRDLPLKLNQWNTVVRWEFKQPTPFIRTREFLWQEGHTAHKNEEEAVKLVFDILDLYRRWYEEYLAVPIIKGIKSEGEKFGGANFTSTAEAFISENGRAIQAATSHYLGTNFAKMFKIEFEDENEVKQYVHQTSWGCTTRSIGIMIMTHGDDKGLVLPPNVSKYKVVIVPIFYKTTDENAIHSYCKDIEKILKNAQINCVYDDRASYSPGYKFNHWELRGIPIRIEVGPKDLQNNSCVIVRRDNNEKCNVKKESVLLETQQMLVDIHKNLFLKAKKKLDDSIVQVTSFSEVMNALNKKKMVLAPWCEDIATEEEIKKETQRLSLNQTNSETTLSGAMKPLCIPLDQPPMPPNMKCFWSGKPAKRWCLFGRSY
# [3] = test system: Plasmodium falciparum 3D7; assay: Asexual blood stage parasite growth inhibition; format: cell-based; conditions: 3D7, 48 h, read-out: Pf-EC50 (ABS), Pf 3D7, 48 h
# HsPRS [4] = biological target: T1, HsPRS; assay: Microscale thermophoresis; format: binding; conditions: Kd-Hs
# Outline: (§1)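 Recombinant tag-cleaved PRS (affinity, heparin and gel-filtration purified) labelled on lysines with Red-NHS 2nd-generation dye and held at 100 nM. Kd from MST; two independent replicates.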
# PfPRS [5] = biological target: T2, PfPRS; assay: Microscale thermophoresis; format: binding; conditions: for Kd: Kd-Pf
# Outline: as §1
# HsPRS [6] = biological target: T1, HsPRS; format: binding
# PfPRS [7] = biological target: T2, PfPRS; assay: Aminoacylation activity inhibition assay; format: biochemical
# [8] = replicate n = 1, MST, individual replicate 1
# [9] = replicate n = 2, MST, individual replicate 2
compound,measurement,setting,value
"O=C(CC1NCCCC1O)Cn1cnc2cc(Br)c(Cl)cc2c1=O (centres unmarked) [HFG, Halofuginone]",IC50,HsPRS [1],10.9 nM
same,PfPRS melting temperature (Tm),PfPRS [2]; in presence of ATP (2 mM),87.7 °C
same,PfPRS melting temperature (Tm),PfPRS [2]; in presence of L-pro (2 mM),54.7 °C
same,PfPRS melting temperature (Tm),PfPRS [2]; in presence of L-pro + ATP (2 mM),86.6 °C
same,EC50,[3],0.2 nM
same,Kd,HsPRS [4]; [8],42.4 nM
same,Kd,HsPRS [4]; [9],61.9 nM
same,SI-Kd (Hs/Pf),PfPRS [5]; Kd-Hs / Kd-Pf,0.7
same,Kd,PfPRS [5]; [8],74.8 nM
same,Kd,PfPRS [5]; [9],72.9 nM
same,HsPRS ΔTm from Apo Tm,HsPRS [6],61.4 (11.6) °C
same,HsPRS melting temperature (Tm),"HsPRS [6]; enzyme + inhibitor only, no substrate, Enzyme:Compound 1:100",61.4 (11.6) °C
same,IC50,PfPRS [7],2.8 nM
same,SI-IC50 (Hs/Pf),PfPRS [7]; IC50 of the human enzyme divided by that of the plasmodium enzyme,3.9
